Laboratory results published in ChEMBL document CHEMBL4765456, “Discovery of novel liver X receptor inverse agonists as lipogenesis inhibitors” (Eur J Med Chem, 2020).
Active and inactive are the calls of the source. The calls are words filed in the database; no cut-off is given here.

Experiments:
Format in all cases: cell-based
[1] = molecular target: T1, Oxysterols receptor LXR-beta (Homo sapiens) (UniProt P55055); test: (§1) Inverse agonist activity at human LXRbeta transfected in human HEK293T cells co-transfected with pSG5 and pGL3/(DR-4)-c-fos-FF-luc/pCMV/Renilla-luc assessed as receptor transactivation incubated for 20 hrs by dual luciferase reporter gene assay
T1 sequence (whole entry): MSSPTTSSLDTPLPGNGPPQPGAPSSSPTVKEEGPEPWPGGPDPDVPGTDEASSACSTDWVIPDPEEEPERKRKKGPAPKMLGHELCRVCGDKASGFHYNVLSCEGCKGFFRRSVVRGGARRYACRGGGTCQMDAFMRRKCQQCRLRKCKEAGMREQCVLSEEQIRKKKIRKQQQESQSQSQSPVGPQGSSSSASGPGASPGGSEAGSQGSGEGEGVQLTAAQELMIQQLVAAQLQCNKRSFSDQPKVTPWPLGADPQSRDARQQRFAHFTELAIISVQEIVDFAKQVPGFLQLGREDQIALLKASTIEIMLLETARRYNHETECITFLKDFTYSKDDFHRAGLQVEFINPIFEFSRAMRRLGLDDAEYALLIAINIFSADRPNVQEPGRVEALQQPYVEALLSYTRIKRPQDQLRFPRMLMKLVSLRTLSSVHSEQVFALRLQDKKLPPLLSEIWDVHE

[2] = molecular target: T1, Oxysterols receptor LXR-beta (Homo sapiens); test: Agonist activity at human LXRbeta transfected in human HEK293T cells co-transfected with pSG5 and pGL3/(DR-4)-c-fos-FF-luc/pCMV/Renilla-luc assessed as receptor transactivation at 10 uM incubated for 20 hrs by dual luciferase reporter gene assay; details: filed as agonist
In short: (§2)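 HEK293T cells seeded at 2 × 10^4 per well for 24 h, then transfected with pGL3/(DR-4)-c-fos-FF-luc, pCMV/Renilla-luc, pSG5/hRXRa and pSG5/hLXRa or pSG5/hLXRb. Compound added 5 h post-transfection and left 20 h. Firefly and Renilla luciferase read by dual-luciferase assay. Means ± SD from three independent experiments.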

[3] = molecular target: T2, Oxysterols receptor LXR-alpha (Homo sapiens) (UniProt Q13133); test: Agonist activity at human LXRalpha transfected in human HEK293T cells co-transfected with pSG5 and pGL3/(DR-4)-c-fos-FF-luc/pCMV/Renilla-luc assessed as receptor transactivation at 10 uM incubated for 20 hrs by dual luciferase reporter gene assay; details: filed as agonist; in short: as §2
T2 sequence (whole entry): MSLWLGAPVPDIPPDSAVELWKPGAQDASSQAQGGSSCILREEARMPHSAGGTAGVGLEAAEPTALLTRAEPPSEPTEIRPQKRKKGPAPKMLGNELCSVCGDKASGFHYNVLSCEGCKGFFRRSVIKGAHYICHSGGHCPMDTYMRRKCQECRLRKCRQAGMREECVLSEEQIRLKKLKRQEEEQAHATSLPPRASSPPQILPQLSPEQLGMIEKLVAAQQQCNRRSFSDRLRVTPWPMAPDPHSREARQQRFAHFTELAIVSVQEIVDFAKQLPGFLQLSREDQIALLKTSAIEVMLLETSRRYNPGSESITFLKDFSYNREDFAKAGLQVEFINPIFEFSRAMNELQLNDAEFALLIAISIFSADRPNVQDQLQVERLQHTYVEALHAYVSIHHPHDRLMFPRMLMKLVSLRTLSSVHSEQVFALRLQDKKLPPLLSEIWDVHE

[4] = molecular target: T3, Oxysterols receptor LXR-alpha (Homo sapiens, UniProt Q13133); test: Inverse agonist activity at human LXRalpha transfected in human HEK293T cells co-transfected with pSG5 and pGL3/(DR-4)-c-fos-FF-luc/pCMV/Renilla-luc assessed as receptor transactivation incubated for 20 hrs by dual luciferase reporter gene assay
T3 sequence (Q13133 whole entry): T2 sequence (whole entry)

[5] = molecular target: T4, Oxysterols receptor LXR-beta (Homo sapiens, UniProt P55055); test: as §1
T4 sequence (P55055 whole entry): T1 sequence (whole entry)

HEK-293T = test: Cytotoxicity against human HEK293T cells assessed as reduction in cell viability upto 10 uM incubated for 48 hrs by MTT assay
In short: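 Cells kept in DMEM with 10% FBS and 1% penicillin/streptomycin at 37 °C, 5% CO2. HEK293T seeded at 5 × 10^3 per well for 24 h, then exposed to compound for 48 h. Viability read by MTT. Means ± SD of three independent experiments.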

3T3-L1 = test: Cytotoxicity against mouse 3T3-L1 cells assessed as reduction in cell viability at 10 uM incubated for 48 hrs by MTT assay; details: 3t3-l1, 48 h
In short: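 Mouse 3T3-L1 cells in DMEM with 10% FBS, 1% penicillin/streptomycin, at 37 °C, 5% CO2. Plated at 2 × 10^3 per well for 24 h, then compound for 48 h. MTT read-out of viability. Means ± SD, three independent experiments.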

HepG2 = test: Cytotoxicity against human HepG2 cells assessed as reduction in cell viability at 10 uM incubated for 48 hrs by MTT assay; details: hepg2, 48 h
In short: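 HepG2 grown in DMEM with 10% FBS at 37 °C, 5% CO2. Seeded at 1 × 10^5 per well for 24 h, treated 48 h, viability by MTT assay. Means ± SD from three independent experiments.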

Row | Activity [1] | Activity [2] | Activity [3] | Structure (SMILES) | further results
1 | inactive |  |  | CC(C)[C@@H]1N(C(=O)OC(C)(C)C)CC[C@@]12C(=O)N(CCCC#N)c1ccccc12 | 
2 | inactive | Active | Active | CC(C)[C@@H]1N(C(=O)OC(C)(C)C)CC[C@@]12C(=O)N(c1cccc(-c3ccc(C(=O)N(C)C)c(Cl)c3)c1)c1ccccc12 | 
3 | inactive | Active | Active | CC(C)[C@@H]1N(C(=O)OC(C)(C)C)CC[C@@]12C(=O)N(c1ccc(CO)c(S(C)(=O)=O)c1)c1ccccc12 | 

Continued, molecule first:

Row | Structure (SMILES) | Activity [1] | Activity [2] | Activity [3] | further results
4 | COC(=O)c1ccc(N2C(=O)[C@@]3(CCN(C(=O)OC(C)(C)C)[C@H]3C(C)C)c3ccccc32)cc1 | inactive |  |  | 
5 | CC(C)[C@@H]1N(C(=O)OC(C)(C)C)CC[C@@]12C(=O)N(CCCCl)c1ccccc12 | inactive |  |  | 
6 | CC(C)[C@@H]1N(C(=O)OC(C)(C)C)CC[C@@]12C(=O)N(CCCC(=O)O)c1ccccc12 | inactive |  |  | 
7 | CC(C)[C@@H]1N(C(=O)OC(C)(C)C)CC[C@@]12C(=O)N(c1cccc(-c3ccc4ccn(C)c4c3)c1)c1ccccc12 |  |  |  | IC50 [4]: Not Active; IC50 [5]: > 20 µM
8 | CC(C)[C@@H]1N(C(=O)OC(C)(C)C)CC[C@@]12C(=O)N(c1ccc(CO)cc1)c1ccccc12 | inactive |  |  | 
9 | CC(C)[C@H]1N(C(=O)OC(C)(C)C)CC[C@]12C(=O)N(c1cccc(-c3ccc(CO)c(S(C)(=O)=O)c3)c1)c1ccccc12 |  |  |  | Activity (HEK-293T): Non-Toxic; Activity (3T3-L1): Non-Toxic; Activity (HepG2): Non-Toxic
10 | COC(=O)c1ccc(N2C(=O)[C@@]3(CCN(C(=O)OC(C)(C)C)[C@H]3C(C)C)c3ccccc32)cc1S(C)(=O)=O | inactive | Active | Active | 
11 | CC(C)[C@@H]1N(C(=O)OC(C)(C)C)CC[C@@]12C(=O)N(c1cccc(-c3ccc(CO)c(Cl)c3)c1)c1ccccc12 |  |  |  | IC50 [4]: Not Active
12 | CC(C)[C@@H]1N(C(=O)C(C)(C)C)CC[C@@]12C(=O)N(c1cccc(-c3ccc(C(=O)N(C)C)c(Cl)c3)c1)c1ccccc12 | inactive | Active | Active | 
13 | CC(C)[C@@H]1N(C(=O)CC(C)(C)C)CC[C@@]12C(=O)N(c1cccc(-c3ccc(C(=O)N(C)C)c(Cl)c3)c1)c1ccccc12 | inactive | Active | Active | 
14 | CC(C)[C@@H]1N(C(=O)OC(C)(C)C)CC[C@@]12C(=O)N(c1cccc(-c3ccc(C(=O)O)c(S(C)(=O)=O)c3)c1)c1ccccc12 |  |  |  | IC50 [4]: Not Active
15 | CC(C)[C@@H]1N(C(=O)OC(C)(C)C)CC[C@@]12C(=O)N(c1cccc(-c3ccc(CO)cc3)c1)c1ccccc12 |  |  |  | IC50 [4]: Not Active
